One may read the IC50 as the concentration needed to halve the response being measured. Higher therefore signals lower potency.

The test system of assay [1] is MCF7. Kind of assay: In vitro cytotoxicity of compound against MCF-7 cell line expressed as percent of viable cells compared to untreated control at a concentration of 5 uM. Format: functional, cell-based. The note with it: Homo sapiens. Summed up:
(§1)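 First screen: exponential-phase MCF-7 cells (DMEM with 25 mM HEPES, 10% FCS, 37 °C, 5% CO2), 250000/well, given the ferrocenium salt 5–500 μM continuously for 48 h from 24 h after seeding. MTT (5 mg/mL in saline) added for 60 min; formazan read at 570 nm with 690 nm correction. Percent viable versus untreated control; mean of three replications.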

Assay [2] relates to MCF7. Kind of assay: In vitro cytotoxicity of compound against MCF-7 cell line expressed as percent of viable cells compared to untreated control at a concentration of 100 uM. The settings on record: Homo sapiens. It counts as functional, cell-based. Summed up: as §1
Assay [3] concerns MCF7. Kind of assay: In vitro cytotoxicity of compound against MCF-7 cell line expressed as percent of viable cells compared to untreated control at a concentration of 50 uM. Format: functional, cell-based. The settings on record: Homo sapiens. In short, it runs like this:
as §1

For assay [4], the system named is MCF7. Kind of assay: In vitro cytotoxicity of compound against MCF-7 cell line expressed as percent of viable cells compared to untreated control at a concentration of 10 uM. Format: functional, cell-based. The note with it: Homo sapiens. Summed up: as §1
In assay [5] the test system is MCF7. Kind of assay: In vitro cytotoxicity of compound against MCF-7 cell line expressed as percent of viable cells compared to untreated control at a concentration of 500 uM. The settings on record: Homo sapiens. It counts as functional, cell-based. In short, it runs like this:
as §1

For assay [6], the system named is MCF7. Kind of assay: Concentration required to reduce to 50% the number of MCF-7 cells with respect to untreated control after exposure to compound for 24 h. It counts as functional, cell-based, Homo sapiens. Summed up:
(§2)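 MCF-7 cells (DMEM with 25 mM HEPES, 2 mM L-glutamine, 10% FCS; 37 °C, 5% CO2) in exponential growth, 250000 cells/well, dosed after 24 h at 10, 50, 100, 500 μM for 2, 12, 24 or 48 h. Medium then replaced; MTT read at 570 nm (690 nm background) 5 days from start, versus time-matched washed control. IC50 from three replications.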

Assay [7] relates to MCF7. Kind of assay: In vitro cytotoxicity against MCF-7 cell line as percent of viable cells compared to control at a concentration of 30 uM. Format: functional, cell-based. The settings on record: Homo sapiens.
Assay [8] concerns MCF7. Kind of assay: In vitro cytotoxicity against MCF-7 cell line expressed as percent of viable cells compared to untreated control at a concentration of 500 uM for 24 h. Format: functional, cell-based. The note with it: Homo sapiens. In short, it runs like this:
(§3)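 Viability in MCF-7 cells (DMEM, 25 mM HEPES, 10% FCS, 37 °C, 5% CO2) seeded 250000/well and treated after 24 h for 24 h. Medium then replaced with fresh; MTT formazan read at 570 nm minus 690 nm, 5 days after treatment start. Percent of the untreated control washed at the same time; mean of three independent experiments.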

Assay [9] relates to MCF7. Kind of assay: In vitro cytotoxicity against MCF-7 cell line as percent of viable cells compared to control at a concentration of 40 uM. Format: functional, cell-based. The settings on record: Homo sapiens.
In assay [10] the test system is MCF7. Kind of assay: In vitro cytotoxicity against MCF-7 cell line as percent of viable cells compared to control at a concentration of 10 uM. It counts as functional, cell-based. The note with it: Homo sapiens.
Assay [11] has as its system MCF7. Kind of assay: In vitro cytotoxicity against MCF-7 cell line as percent of viable cells compared to control at a concentration of 20 uM. The note with it: Homo sapiens. It counts as functional, cell-based.
Assay [12] relates to MCF7. Kind of assay: In vitro cytotoxicity against MCF-7 cell line expressed as percent of viable cells compared to untreated control at a concentration of 50 uM for 24 h. The settings on record: Homo sapiens. It counts as functional, cell-based. Summed up:
as §3

The test system of assay [13] is MCF7. Kind of assay: In vitro cytotoxicity against MCF-7 cell line as percent of viable cells compared to control at a concentration of 15 uM. The settings on record: Homo sapiens. It counts as functional, cell-based.
Assay [14] concerns MCF7. Kind of assay: In vitro cytotoxicity against MCF-7 cell line expressed as percent of viable cells compared to untreated control at a concentration of 100 uM for 24 h. Format: functional, cell-based. The note with it: Homo sapiens. Summed up: as §3
Assay [15] deals with MCF7. Kind of assay: In vitro cytotoxicity against MCF-7 cell line expressed as percent of viable cells compared to untreated control at a concentration of 10 uM for 24 h. It counts as functional, cell-based. The note with it: Homo sapiens. In short, it runs like this: as §3
For assay [16], the system named is MCF7. Kind of assay: In vitro cytotoxicity against MCF-7 cell line as percent of viable cells compared to control at a concentration of 5 uM. It counts as functional, cell-based. The note with it: Homo sapiens.
For assay [17], the system named is MCF7. Kind of assay: Concentration required to reduce to 50% the number of MCF-7 cells with respect to untreated control after exposure to compound for 48 h. It counts as functional, cell-based, Homo sapiens. Summed up: as §2
Assay [18] deals with MCF7. Kind of assay: Concentration required to reduce to 50% the number of MCF-7 cells with respect to untreated control after exposure to compound for 2 h. Format: functional, cell-based, Homo sapiens. Summed up: as §2
Assay [19] deals with MCF7. Kind of assay: Concentration required to reduce to 50% the number of MCF-7 cells with respect to untreated control after exposure to compound for 12 h. It counts as functional, cell-based, Homo sapiens. In short, it runs like this:
as §2

In assay [20] the test system is MCF7. Kind of assay: In vitro cytotoxicity against MCF-7 cell line expressed as percent of viable cells compared to untreated control at a concentration of 70 uM. The note with it: Homo sapiens. It counts as functional, cell-based. In short, it runs like this:
(§4)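 Exponential-phase MCF-7 cells, grown in DMEM with 25 mM HEPES, 2 mM L-glutamine and 10% FCS at 37 °C and 5% CO2, were seeded at 250000 cells/well. After 24 h they got a single agent for 24 h at 10, 20, 35, 50 or 70 μM, then fresh medium. Viability was read by MTT (570 nm, 690 nm background) 5 days from treatment start, as % of untreated control.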

For assay [21], the system named is MCF7. Kind of assay: In vitro cytotoxicity against MCF-7 cell line expressed as percent of viable cells compared to untreated control at a concentration of 20 uM. Format: functional, cell-based. The settings on record: Homo sapiens. In short, it runs like this:
as §4

Assay [22] concerns MCF7. Kind of assay: In vitro cytotoxicity against MCF-7 cell line expressed as percent of viable cells compared to untreated control at a concentration of 50 uM. It counts as functional, cell-based. The settings on record: Homo sapiens. In short, it runs like this:
as §4

In assay [23] the test system is MCF7. Kind of assay: In vitro cytotoxicity against MCF-7 cell line expressed as percent of viable cells compared to untreated control at a concentration of 10 uM. It counts as functional, cell-based. The settings on record: Homo sapiens. In short, it runs like this: as §4
The subject of assay [24] is MCF7. Kind of assay: In vitro cytotoxicity against MCF-7 cell line expressed as percent of viable cells compared to untreated control at a concentration of 35 uM. It counts as functional, cell-based. The note with it: Homo sapiens. Summed up:
as §4

For “FERROCENIUM TETRAFLUOROBORATE [listing 1 of 2 here]”, the Viable cells in assay [1] is 100%; in assay [2] it was 99%; in [3] it was 100%; in [4], 98%; in [5], 13%.

In the case of “FERROCENIUMBORONIC ACID TETRAFLUOROBORATE”, the Viable cells in assay [1] came out at 102%; in assay [2] it was 98%; in [3] it was 101%; in assay [4] it was 101%; in [5], 8%.

BLEOMYCIN [listing 1 of 2 here] showed a half-maximal inhibitory concentration (IC50) in assay [6] of 53 µM.

[sequence] TETRAFLUOROBORATE: the Viable cells in [7] was 7%; in [1], 100%; in [2] it was 10%; in [8], 4%; in assay [9], 3%; in [3], 32%. The Viable cells came out at 88% in assay [10]; 13% in assay [11]; 88% in assay [4]; 64% in assay [12]; 34% in assay [13]; 14% in [14]. Besides, the values for the Viable cells in assay [5], in [15] and in assay [16] were 11%, 99% and 94%, respectively.

Regarding DECAMETHYLFERROCENIUM TETRAFLUOROBORATE, the 50% inhibitory concentration (IC50) was determined as 58 µM in assay [6], 35 µM in assay [17], 86 µM in assay [18] and 74 µM in assay [19].

Regarding “FERROCENIUM TETRAFLUOROBORATE [listing 2 of 2 here]”, the 50% inhibitory concentration (IC50) in assay [6] was 256 µM; in assay [17], 249 µM; in assay [18], 308 µM; in assay [19], 238 µM.

As for BLEOMYCIN [listing 2 of 2 here], the Viable cells in assay [20] amounted to 51%; in assay [21] it was 65%; in [22], 48%; in assay [23], 69%; in assay [24], 57%.

As for “1,1'-dimethylferrocenium tetrafluoroborate”, the Viable cells was found to be 99% in assay [1]; 90% in assay [2]; 93% in assay [3]; 100% in [4]; 17% in assay [5].

Regarding [sequence] ACID TETRAFLUOROBORATE, the Viable cells in assay [1] was 100%; in assay [2], 97%; in assay [3] it was 97%; in assay [4], 98%; in assay [5] it was 17%.
